Data reported in PMC8448912 (ChemMedChem, 2021).

Legend:
Format in all cases: cell-based
[1] = system: MDA-MB-231 (Breast); assay: MTT antiproliferative assay, 72 h; conditions: Homo sapiens, MDA-MB-231, 72 h, read-out: IC50 values
Outline: (§1)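 Human cancer cell lines (breast MDA-MB-231 and MCF-7, ovarian A2780, colorectal Caco-2 and HT-29) exposed to test compound for 72 h. Growth measured by MTT assay. IC50 values reported as mean ± SDM, n = 3.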

[2] = system: MCF-7 (Breast); assay: MTT antiproliferative assay, 72 h; conditions: Homo sapiens, MCF7, 72 h, read-out: IC50 values
Outline: as §1

[3] = system: A2780 (Ovary); assay: MTT antiproliferative assay, 72 h; conditions: Homo sapiens, A2780, 72 h, read-out: IC50 values
Outline: as §1

[4] = system: Caco-2 (Colon); assay: MTT antiproliferative assay, 72 h; conditions: Homo sapiens, Caco-2, 72 h, read-out: IC50 values
Outline: as §1

[5] = system: HT-29 (Colon); assay: MTT antiproliferative assay, 72 h; conditions: Homo sapiens, HT-29, 72 h, read-out: IC50 values
Outline: as §1

[6] = system: MRC-5 (Normal lung); assay: MTT antiproliferative assay, 72 h; conditions: Homo sapiens, MRC5, 72 h, read-out: IC50 values
[7] = system: panel of breast, ovarian and colorectal cancer cells; assay: antiproliferative activity in the panel of cell lines; conditions: read-out: IC50 values in this screen
Outline: as §1

- IC50 [1]: 5.8 ± 0.4 µM
- IC50 [2]: 21 ± 2 µM
- IC50 [3]: 3.83 ± 0.02 µM
- IC50 [4]: 3.7 ± 0.3 µM
- IC50 [5]: 2400 ± 100 nM
- IC50 [7]: 2 to 20 µM
Structure (SMILES): CC(=O)N(O)CCCCCNC(=O)CCC(=O)N(O)CCCCCNC(=O)CCC(=O)N(O)CCCCCN [DFO, desferrioxamine]
- IC50 [6]: 9 ± 1 µM
